Compound activity deposited in PubChem by several laboratories.
PAFAH2 FP inh: inhibitors of human PAFAH2 | inhibition, % at 3.39 µM | Q99487 | recombinant PAFAH2, FP-rhodamine activity probe, fluorescence polarization | 340,000 compounds, 0.99% hits;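 active = inhibition above the mean over all tested compounds plus 3 SD, cut at about 30% in these data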;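 also: inhibitors block probe labeling of enzyme so polarization drops; 0% = enzyme with DMSO and 100% = wells lacking PAFAH2 protein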
PREPL inhibitor: inhibitors of human prolyl oligopeptidase-like enzyme PREPL; Q4J6C6; recombinant PREPL, fluorescence polarization activity-based probe; inhibition, % at 5.96 µM; 320,000 compounds, 0.68% hits; AID 2751; in the data active = inhibition above about 43%;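 also: 0% = enzyme with DMSO and 100% = wells lacking enzyme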
PAFAH1B3 FP inh: inhibitors of human PAFAH1B3; Q15102; recombinant PAFAH1B3, FP-rhodamine probe, fluorescence polarization; inhibition, % at 3.39 µM; 340,000 compounds, 0.28% hits; AID 492972;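 active = inhibition above the screen-wide average of all tested compounds plus 3 SD, cut at about 25% in these data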;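 also: 0% = enzyme with DMSO only and 100% = wells lacking PAFAH1B3 protein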
Target sequence (Q15102 whole entry, looked up): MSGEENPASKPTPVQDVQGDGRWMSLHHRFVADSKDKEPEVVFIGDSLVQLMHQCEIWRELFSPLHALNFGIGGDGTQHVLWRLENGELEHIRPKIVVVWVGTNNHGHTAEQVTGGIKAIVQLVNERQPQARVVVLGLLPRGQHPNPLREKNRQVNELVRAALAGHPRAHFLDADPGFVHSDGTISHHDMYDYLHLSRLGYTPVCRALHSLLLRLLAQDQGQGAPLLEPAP
Apaf-1 inh: blocks human Apaf-1 apoptosome activity; O14727; reconstituted apoptosome caspase-3 activity, DEVD-Rh110 fluorescence; inhibition, % at 20 µM; 330,000 compounds, 0.71% hits; AID 489030; active = inhibition of at least 40% at 20 µM;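 also: plate controls were DMSO wells for no effect and DEVD-CHO caspase inhibitor wells for full effect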
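Material: reconstituted apoptosome with Apaf-1, cytochrome c, caspase-9, procaspase-3, dATP. Technique: Rh110 fluorescence intensity. Buffer or medium: pH 7.5 Hepes buffer with CHAPS, BSA, DTT. Times: 30 min plus 50 min, RT.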
PAFAH1B2 FP inh: inhibitors of human PAFAH1B2; recombinant PAFAH1B2, FP-rhodamine activity probe, fluorescence polarization; 340,000 compounds, 1.2% hits; P68402; inhibition, % at 3.39 µM;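 active = inhibition above the mean of all tested compounds plus 3 SD, cut at about 24% in these data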;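 also: 0% = enzyme with DMSO and 100% = wells lacking PAFAH1B2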
Target sequence (P68402 whole entry, looked up): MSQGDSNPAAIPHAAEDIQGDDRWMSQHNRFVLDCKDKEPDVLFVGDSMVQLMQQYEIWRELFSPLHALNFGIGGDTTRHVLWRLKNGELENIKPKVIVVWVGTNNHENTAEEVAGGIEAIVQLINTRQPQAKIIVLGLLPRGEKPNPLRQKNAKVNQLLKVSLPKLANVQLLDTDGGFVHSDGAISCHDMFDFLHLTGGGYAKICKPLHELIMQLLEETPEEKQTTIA
pPAFAH FP inh: pPAFAH (human) enzyme inhibition. Q13093. recombinant pPAFAH, FP-rhodamine probe fluorescence polarization. inhibition, % at 3.39 µM. 330,000 compounds, 1.5% hits. AID 463082;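 active = inhibition above the mean inhibition across the screen plus 3 SD, cut at about 25% in these data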;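 also: inhibitors block binding of the rhodamine activity-based probe so polarization drops; 0% = enzyme with DMSO and 100% = wells lacking pPAFAH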
Apaf-1 inh conf: Apaf-1 inhibition, single-dose confirmed; shares compounds with Apaf-1 inh; reconstituted apoptosome, caspase-3 DEVD-Rh110 fluorescence; inhibition, % at 20 µM; 1,800 compounds, 25% hits; AID 504614;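 active = mean inhibition of at least 40% at 20 µM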;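 also: plate controls were DMSO wells for no effect and DEVD-CHO caspase inhibitor control wells for full effect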
Rh110 quench: Rh110 signal interference in Apaf-1 inhibitor counter-screen. shares compounds with Apaf-1 inh. Rh110 fluorescence interference, quenched caspase reaction. activation (fluorescence interference), % at 20 µM. 1,800 tested, under 10 active. AID 504615;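 active = signal rise of 40% or more at 20 µM, treated as a fluorescence artifact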
Apaf1 inh interf: shows fluorescence interference in the Apaf-1 inhibitor assay format; 460 tested, under 10 active; IC50, µM; fluorescence interference counterscreen, Apaf-1 assay format; shares compounds with Apaf-1 inh; call rule not given here
* marks the source's active call; other numbers are inactive results; . = no result given. A selection: hits, their analogues and other compounds. The true share with any hit is near 3.5%.

SMILES | PAFAH2 FP inh | PREPL inhibitor | PAFAH1B3 FP inh | Apaf-1 inh | PAFAH1B2 FP inh | pPAFAH FP inh | Apaf-1 inh conf | Rh110 quench | others
CCOC(=O)C1=C(c2ccccc2)NC(N)=NC1c1ccc(OCc2ccc(Cl)cc2)c(OC)c1 (centres undefined) | -8 | 24 | 9 | 58* | 0 | 11 | 64* | 6 | Apaf1 inh interf=>100
COc1ccc(OC)c2c1cc(C(=O)N[C@H](C(=O)N1CCC[C@H]1C(=O)O)C(C)C)n2C | 7 | 2 | 12 | 52* | 2 | 1 | 26 | 4
CCNC1=C(Cl)C(=O)c2ccccc2C1=O | -1 | 11 | 17 | 51* | 4 | 4 | 36 | 5
COc1ccccc1-n1c(N)c(C(=O)NCC2CCCO2)c2nc3ccccc3nc21 (centres undefined) | 11 | 13 | 7 | 69* | 2 | 3 | 15 | 7
CCCCn1c(N)c(N(CCOC)C(=O)c2cc3c(s2)CCC3)c(=O)[nH]c1=O | 8 | 5 | 0 | 11 | 2 | 10 | . | .
Cc1cc(N2CCCC2)ccc1NC(=O)COc1ccccc1 | 1 | . | -2 | 52* | -7 | . | 19 | -2
COc1ccc(CNC[C@@H](CCCCN(C)Cc2ccc(OC)cc2)N2C[C@H](c3ccccc3)N(CCc3ccc(Cl)c(Cl)c3)C(=O)C2=O)cc1 | 0 | 42 | -3 | 49* | 6 | 3 | 51* | 7 | Apaf1 inh interf=>100
NC(=O)c1ccc(NC(=O)COC(=O)/C=C/c2cccs2)cc1 | 17 | -3 | 6 | -6 | 1 | -1 | . | .
COc1ccc(CCNC(=O)Cn2cccc2C(=O)c2ccccc2C)cc1OC | -3 | 0 | -1 | 3 | -4 | 5 | . | .
CN(CCO)c1nc(N)c2c(N)nc3c(c2c1C#N)CC(=O)N3C1CCCC1 | . | 39 | . | 98* | . | 15 | 21 | -1
CC(C)(C)c1ccc(OCCOc2ccc(C(C)(C)C)cc2NC=O)c(NC=O)c1 | -2 | 8 | 13 | 41* | 5 | 6 | 35 | 6
CCOC(=O)C1=CN(Cc2cccc(-c3ccc(Cl)nc3)c2)S(=O)(=O)N(C)C1C (centres undefined) | 3 | . | 4 | 22 | 3 | 3 | . | .
CCOC(=O)C1=C(COC(=O)c2ccc([N+](=O)[O-])s2)NC(=O)NC1C (centres undefined) | 36* | 20 | 52* | 46* | 11 | 4 | 38 | 3
Oc1ccc(/C=N/Nc2cc(N3CCCC3)nc(N3CCCC3)n2)cc1 | 6 | 22 | 12 | 97* | -1 | 6 | 100* | 12 | Apaf1 inh interf=>100
COc1ccc2ccccc2c1C(O)c1nccn1C (centres undefined) | 45* | 32 | 39* | 41* | 32* | 7 | 10 | -2
COc1cc(/C=C2\C(=O)N(CCC#N)N=C2C)c(Br)cc1OC(C)C | 9 | 2 | 6 | 79* | 5 | 1 | 28 | 0
CCOc1cc(/C=C/c2nc3cc(C)c(C)cc3s2)ccc1OCC(=O)N1CCOCC1 | -1 | 18 | 0 | 45* | 4 | 6 | 17 | -15
O=C(COC(=O)c1ccc(O)cc1)c1ccc2c(c1)OCCO2 | 14 | . | 0 | 4 | 3 | . | . | .
CNC(=O)c1cc(NC(=O)CCn2nc(-c3ccccc3)c3ccccc3c2=O)ccc1OC | 1 | -3 | 1 | -5 | 6 | 11 | . | .
CCCCCn1c(=S)[nH]c2cc(C(=O)N3CCCC3)ccc2c1=O | -1 | 2 | 3 | -3 | -1 | 5 | . | .
C1CCC(C(CC2CCCCN2)C2CCCCC2)CC1 (centres undefined) | 1 | -36 | 7 | 61* | 6 | 6 | 20 | 17
Cc1ccc(CNS(=O)(=O)c2cc3c4c(c2)CCN4C(=O)CC3)cc1 | 1 | 1 | 5 | 6 | 8 | -1 | . | .
CCOc1ccc(NC(=O)COC(=O)c2ccc3c(c2)C(=O)N(CCc2ccccc2)C3=O)cc1 | 4 | 1 | 7 | 0 | 1 | 15 | . | .
CN(C)S(=O)(=O)n1cc(/C=C(\NC(=O)c2ccccc2F)C(=O)NCCCn2ccnc2)c2ccccc21 | 2 | . | 9 | -3 | 3 | . | . | .
CCN1CCN(c2ccc(S(=O)(=O)N3CCCCC3)cc2NC(=O)/C=C/c2cc(OC)ccc2OC)CC1 | 0 | 11 | -2 | 46* | -7 | 26* | 15 | 2
SMILES | PAFAH2 FP inh | PREPL inhibitor | PAFAH1B3 FP inh | Apaf-1 inh | PAFAH1B2 FP inh | pPAFAH FP inh | Apaf-1 inh conf | Rh110 quench | others
O=C(O)c1cc(S(=O)(=O)N2CCCCC2)ccc1N1CCCC1 | 6 | 7 | 6 | 2 | 11 | 3 | . | .
c1ccc(NC2=Nc3cccc4cccc2c34)cc1 | 2 | 2 | 9 | 15 | 0 | -1 | . | .
CC(C)CC(=O)Nc1ccnc(-c2ccncc2)n1 | 5 | 5 | 3 | -16 | 0 | 3 | . | .
O=C(Nc1cccc(S(=O)(=O)N2CCCCC2)c1)c1ccccc1NS(=O)(=O)c1ccc(F)cc1 | 4 | 9 | 3 | 8 | 7 | 24 | . | .
CCN1C[C@@H]2[C@@H]3C(=O)N(Cc4ccccc4)C(=O)[C@@H]3[C@](CC)(C1=O)N2C(=O)c1ccccc1 | 1 | . | 0 | . | 4 | . | . | .
COc1ccc(-n2c(C)cc(/C=N/Nc3nnc(C)n3N)c2C)cc1 | 9 | 29 | 11 | 53* | -1 | 9 | 1 | 0
C=CCC[C@@H](Cc1ccc(F)cc1)C(=O)OC[C@@H]1CCCN1C(=O)[C@@H](CC=C)CC(=O)N(CCO)Cc1ccccc1 | -5 | 29 | 1 | 48* | 4 | 6 | 24 | 17
COc1ccc(/C=C2\CCCc3c2nc2ccccc2c3C(=O)O)cc1OC | . | 3 | . | -16 | . | 7 | . | .
CN(C)c1cccc2c1c(NC(=O)Nc1ccccc1)nn2C | 1 | 13 | 7 | 82* | 5 | 6 | 6 | 7
Cn1nc(C(=O)OCC(=O)Nc2ccc(Cl)cc2Cl)c2ccccc2c1=O | -2 | -4 | 10 | -7 | 2 | 2 | . | .
COc1cc(/C=C2\SC(=O)N(Cc3ccc(F)cc3)C2=O)cc([N+](=O)[O-])c1O | 29 | . | 5 | 17 | 5 | . | . | .
O=C(CCn1c2c(c3ccccc31)CCCC2)NNC(=O)c1ccc([N+](=O)[O-])cc1 | -6 | 13 | 8 | 81* | 3 | 10 | 85* | 7 | Apaf1 inh interf=>100
Cc1nc2ccc(C(=O)OCc3nnc(-c4ccc(Br)cc4)o3)cc2nc1C | 13 | -8 | -1 | -3 | 8 | 0 | . | .
CC(=O)N1CC=C2C(C#N)=C(N)C(C#N)(C#N)C(CCc3ccccc3)C2C1 (centres undefined) | -6 | -6 | 10 | 20 | 13 | 4 | . | .
CCOC(=O)[C@@H]1[C@H]2COc3cc(OC)ccc3[C@@H]2N2C(=O)N(c3ccc(F)cc3)C(=O)[C@]12C | -7 | -23 | -4 | 16 | -3 | 1 | . | .
